Most compounds without a hit are left out; they make up all but 3% or so of the library.
Apaf1 inhib = inhibitors of human Apaf-1 apoptosome, primary screen, biochemical, DEVD-Rh110 fluorescence, uHTS; Apoptotic protease-activating factor 1 (Homo sapiens), O14727; reconstituted apoptosome caspase-3 activity; inhibition, % at 20 µM; 0.71% of 330,000 active; active = inhibition of at least 40% at 20 µM;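 note: plate controls were DMSO wells for no effect and DEVD-CHO caspase inhibitor wells for full effect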
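Material: cell-free apoptosome with Apaf-1, procaspase-3 and caspase-9; Buffer or medium: Hepes pH 7.5 with detergent and BSA; Reagent: cytochrome c trigger plus (Z-DEVD)2-Rh110 caspase-3 substrate; Times: compound with Apaf-1, dATP, procaspase-3 30 min, then 50 min reaction, room temperature; Technique: Rh110 fluorescence intensity.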
SENP8 block-1 = SENP8 protease inhibitors, primary screen, biochemical, luminescence; Sentrin-specific protease 8 (Homo sapiens), Q96LD8; purified SENP8, Z-RLRGG-aminoluciferin cleavage; inhibition, % at 10 µM; 1.2% of 330,000 active; AID 2540, 2010; in the data active = inhibition above about 50%
SENP6 block = SENP6 protease inhibitors, primary screen, biochemical, luminescence, uHTS; Recombinant SENP6 catalytic domain, aminoluciferin luminescence; 1.8% of 330,000 active; Sentrin-specific protease 6 (Homo sapiens), Q9GZR1; inhibition, % at 10 µM;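 active = inhibition above about 50% at the single tested dose, limit read from the data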;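 note: plate controls were DMSO wells with enzyme for no effect and DMSO wells lacking enzyme for full effect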
Target sequence (Q9GZR1 628-1112 limits assumed): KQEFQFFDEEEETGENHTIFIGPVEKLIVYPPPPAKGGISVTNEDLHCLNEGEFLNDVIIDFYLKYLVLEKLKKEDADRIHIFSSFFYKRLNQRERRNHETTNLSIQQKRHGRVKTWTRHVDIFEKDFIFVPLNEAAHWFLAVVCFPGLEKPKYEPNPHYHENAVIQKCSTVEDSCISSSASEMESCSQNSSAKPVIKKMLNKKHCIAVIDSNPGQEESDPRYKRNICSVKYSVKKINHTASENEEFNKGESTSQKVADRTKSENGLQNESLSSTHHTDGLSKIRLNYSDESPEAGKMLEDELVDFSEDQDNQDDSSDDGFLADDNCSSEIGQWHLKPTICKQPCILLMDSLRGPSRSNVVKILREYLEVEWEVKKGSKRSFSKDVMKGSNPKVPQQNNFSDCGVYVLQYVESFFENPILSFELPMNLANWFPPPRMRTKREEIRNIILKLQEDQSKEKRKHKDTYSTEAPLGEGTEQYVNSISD
UBC13 inh = UBC13 polyubiquitin chain formation inhibitors, primary screen, biochemical, TR-FRET, uHTS | Ubiquitin-conjugating enzyme E2 N (Homo sapiens), P61088 | inhibition, % at 20 µM | 0.47% of 330,000 active; in the data active = inhibition above about 45%, passing the limit was not always enough
SENP8 block-2 = human SENP8 protease inhibitors, primary screen, biochemical, fluorescence, Nedd8 protein substrate, uHTS; Sentrin-specific protease 8 (Homo sapiens), Q96LD8; recombinant SENP8; AID 602440, 2012; inhibition, % at 20 µM; 0.64% of 360,000 active; in the data active = inhibition mostly above about 40%, no sharp cut-off; inactive = mostly below about 27%
SENP7 inh = SENP7 protease inhibitors, primary screen, biochemical, luminescence, uHTS; Sentrin-specific protease 7 (Homo sapiens), Q9BQF6; recombinant SENP7, Z-RLRGG-aminoluciferin luminescence, 40 min; inhibition, % at 5 µM; 1.5% of 330,000 active; AID 434973, 2010;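 active = inhibition above about 50% at the single test dose, limit read from the data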;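 note: plate controls were DMSO with enzyme for no effect and no enzyme buffer wells for full effect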
SENP8 inh conf = human SENP8 protease inhibitors, confirmation, biochemical, Nedd8 protein substrate, single concentration; shares compounds with SENP8 block-2; purified SENP8, Nedd8-AMC/pro-Nedd8 cleavage fluorescence, 30 min; inhibition, % at 25 µM; 15% of 1,400 active; AID 624319, 2012; in the data active = inhibition mostly above about 39%, no sharp cut-off; inactive = mostly below about 34%
* hit, by the source's call; · = no result given.

SMILES	Apaf1 inhib	SENP8 block-1	SENP6 block	UBC13 inh	SENP8 block-2	SENP7 inh	SENP8 inh conf
CCc1nc2c(OCC=C(C)C)cccn2c1N(C)C(=O)c1ccccc1F	·	·	·	·	41*	·	15
Oc1ccc(Br)cc1-c1cc(-c2ccccc2Cl)[nH]n1	15	-26	-26	-8	42*	-11	17
CO/N=C(/c1nonc1N)N1CCN(c2ccc([N+](=O)[O-])cc2)CC1	-10	2	-3	-1	41*	5	0
CN(C(=O)CN1C(=O)c2cc(Cl)c(Cl)cc2C1=O)C1CCS(=O)(=O)C1 (centres undefined)	-7	-1	8	-4	14	1	·
CC1CCCCN1C(=O)C(=O)c1cn(CC(=O)N2CCCCCC2)c2ccccc12 (centres undefined)	16	-9	-6	-11	-19	3	·
CC1(OC(=O)C2CCCC2)C(=O)C=C2C=C3CCCCN3C=C2C1=O (centres undefined)	36	-11	6	-81	57*	-2	60*
Cc1ccc(C2c3[nH]c4ccccc4c3C[C@H]3C(=O)N(c4ccccc4C(=O)N4CCC[C@H]4C(=O)O)C(=O)N23)cc1 (some centres undefined)	-1	1	2	-18	43*	-1	-7
Cc1ccc(S(=O)(=O)Nc2c(C)n(C)n(-c3ccccc3)c2=O)cc1C(=O)NCc1ccccc1	4	-15	-6	-14	18	-5	·
CCOC(=O)Cc1csc(SCC(=O)Nc2cc(C)ccc2OC)n1	4	-11	-6	-1	5	1	·
Cc1ccc(NC(=O)C2CCN(C(=O)c3ccc(F)cc3)CC2)nc1	-1	0	2	0	0	-4	·
CC(C)Oc1ccc(S(=O)(=O)N2CCOCC2)cc1NC(=O)CN1C(=O)c2ccccc2C1=O	·	·	·	·	14	·	·
CC1CCC2(CC1)NC(=O)N(CC(=O)Nc1ccc3[nH]c(=O)[nH]c3c1)C2=O (centres undefined)	-2	6	-1	6	4	2	·
COc1cccc(N=Nc2c(=O)[nH]n3c(C)cc(C)nc23)c1	8	0	-3	-129	22	6	·
COc1cccc(NC(=S)NN=C2CCC(C(C)(C)C)CC2)c1 (centres undefined)	22	-4	7	-6	47*	-10	10
CCc1ccc(NC(=O)CN2CCc3ccccc3C2)cc1	12	7	9	1	70*	6	36
COc1ccc(-c2nnc(SC)nc2-c2ccc(OC)c([N+](=O)[O-])c2)cc1[N+](=O)[O-]	36	-1	-13	-15	49*	-6	32
CCOc1cc(CNc2ccc(OC)cc2)cc(Br)c1OCC(=O)NC(C)(C)C	20	8	8	2	47*	2	24
COc1ccc(OC)c(S(=O)(=O)Nc2cccc3c(O)cccc23)c1	-1	1	7	-12	48*	-4	30
CN1CCN(C2=C(Cl)C(=O)N(C3CCCCC3)C2=O)CC1	4	5	7	-4	41*	5	5
COc1ccc(CCC(C)NC2CCCCCCC2)cc1 (centres undefined)	-15	-3	-53	11	49*	1	-7
CC(OC(=O)Cc1n[nH]c(=O)c2ccccc12)C(=O)Nc1ccc(F)cc1Cl (centres undefined)	-1	-7	-9	-5	8	-2	·
COc1cccc(C2c3[nH]c4ccccc4c3C[C@H]3C(=O)N(c4ccccc4C(=O)NCCCN4CCOCC4)C(=O)N23)c1 (some centres undefined)	9	-11	2	17	51*	-7	13
O=C(O)c1ccccc1S(=O)(=O)NCC(O)COC1CCCCC1 (centres undefined)	-5	-13	-18	-5	43*	-7	2
CCNC(=O)/C=C/c1ccccc1[N+](=O)[O-]	-20	2	4	-5	26	4	·
COc1ccccc1/C(C)=N/Oc1cc(N)cc([N+](=O)[O-])c1	2	-2	2	7	25	-4	·
SMILES	Apaf1 inhib	SENP8 block-1	SENP6 block	UBC13 inh	SENP8 block-2	SENP7 inh	SENP8 inh conf
COC(=O)C1SCCN1S(=O)(=O)c1ccc(Cl)cc1 (centres undefined)	6	-11	-2	-2	42*	-3	12
CCCC(=O)N1CCN(c2ccc(NC(=O)c3ccc(N4CCCC4)c([N+](=O)[O-])c3)cc2Cl)CC1	-17	7	-8	-4	45*	8	18
Cc1cc2ccccn2c1C(=O)c1ccc(NN)c([N+](=O)[O-])c1	8	4	4	-47	42*	5	11
CCOc1ccccc1C(=O)N(CCC(=O)OC)c1ccccn1	-3	-4	-9	-6	43*	-5	16
COc1ccc(CCN(C)c2ccc(S(=O)(=O)N3CCCC3)cc2[N+](=O)[O-])cc1OC	12	-8	5	-20	43*	-5	10
Cc1ccc(CNC(=O)Cc2ccc(Br)cc2)cc1	8	0	25	-3	6	-1	·
Clc1ccc(N2CCN(c3nc4nonc4nc3N3CCSCC3)CC2)nc1	-21	4	8	-8	14	0	·
OC(Cc1ccncc1)c1ccccc1Cl (centres undefined)	·	·	·	·	10	·	·
CN1CCN(CC(=O)n2c3c(c4ccccc42)CCCC3)CC1	12	15	20	-12	44*	4	38
O=S1(=O)CC(N2CC=CC2)CN1C1CCCCC1 (centres undefined)	·	·	·	·	41*	·	36*
Cc1ccc(C(=O)/C=C/Nc2ccccc2C(N)=O)o1	2	-15	7	8	-312	10	·
C/C(=N\Nc1nncc2ccccc12)c1ccc(C(C)(C)C)cc1	17	-6	-5	-4	20	5	·
O=C(/C=C/c1cccs1)Nc1ccc([N+](=O)[O-])cc1	4	-9	19	2	-77	6	·
CC(=O)[C@@H]1[C@@H](C(=O)c2ccccc2)[C@]2(C(=O)Nc3ccccc32)[C@H]2C=Cc3cc(F)ccc3N12	19	-5	15	-10	-36	7	·
CC(=O)Nc1ccc(Nc2ncc([N+](=O)[O-])c(Nc3ccc(NC(C)=O)cc3)n2)cc1	-21	-4	-5	-13	44*	-4	8
COC(=O)c1cc(C(=O)N2CCN(C(=O)c3ccco3)CC2)cc([N+](=O)[O-])c1	-8	-4	-5	1	-1	-4	·

Screening data deposited in PubChem BioAssay by Sanford-Burnham Center for Chemical Genomics.
